Experiment [1] is described as follows: Selectivity factor, ratio of IC50 for human rRNA A-site to IC50 for Escherichia coli rRNA A-site. Put shortly: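 Ratio from F-NEO displacement titrations, 0.002–2.0 μM compound against 0.1 μM F-NEO:A-site complex (485/535 nm). Measured IC50 stands in for the unmeasurable competition constants in Kd(human)/Kd(E. coli) = 5.75 × K(E. coli)/K(human). Buffer 10 mM HEPES, 50 mM NaCl, 0.4 mM EDTA, pH 7.0.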

Experiment [2] concerns Staphylococcus epidermidis. The experiment can be described thus: Antibacterial activity against Staphylococcus epidermidis ATCC 12228 after 16 to 20 hrs by MTT assay. The class given is functional. In a few lines:
(§1)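 Strains grown in LB 24 h at 37 °C, 250 rpm; overnight culture diluted 1:1000, grown 4 h, diluted 1:1000 again and added to microplates. Incubation 16–20 h at 37 °C; growth read visually and with MTT (1 mg/mL).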
On the technique in general: Tetrazolium assays rely on reduction of a dye to a coloured formazan, in cell work by metabolically active cells.

The subject of experiment [3] is Bacillus cereus. Description: Antibacterial activity against Bacillus cereus ATCC 11778 after 16 to 20 hrs by MTT assay. The experiment is classed as functional. Put shortly: as §1
For experiment [4], the system named is Staphylococcus aureus. The experiment can be described thus: Antibacterial activity against Staphylococcus aureus ATCC 25923 after 16 to 20 hrs by MTT assay. The class given is functional. In a few lines: as §1
A short description of experiment [5]: Displacement of F-NEO from human rRNA A-site by fluorescence assay.
A short description of experiment [6]: Displacement of F-NEO from Escherichia coli rRNA A-site by fluorescence assay.
A short description of experiment [7]: Activity at APH(3')-1a (unknown origin) at 100 uM in presence of […] by […] relative to NEO. Background: DTNB colorimetry detects thiols as they appear.
In experiment [8] the test system is Staphylococcus aureus. Description: Activity at Staphylococcus aureus APH(2'')-1a at 100 uM in presence of […] by […] relative to NEO.
The subject of experiment [9] is Staphylococcus aureus. Description: Activity at Staphylococcus aureus AAC(6')-1e/APH(2'')-1a in presence of AcCoA by Ellmans method relative to NEO.
Experiment [10] can be described thus: Activity at Eis (unknown origin) at 100 uM in presence of AcCoA by Ellmans method relative to NEO. Put shortly:
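Acetylation followed by Ellman's method at 412 nm, 2 mM DTNB, 100 μM compound, 25 °C, triplicate, rates normalized to NEO. AcCoA 500 μM for Eis, 150 μM for AAC(3)-IV; enzyme 0.5 μM for Eis, 0.125 μM for AAC(3)-IV; 50 mM buffer.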

The test system of experiment [11] is Mycobacterium tuberculosis. The experiment can be described thus: Activity at Mycobacterium tuberculosis AAC(2')-1c at 100 uM in presence of AcCoA by Ellmans method relative to NEO. In a few lines: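 N-acetylation by AAC(2')-Ic (0.125 μM enzyme) of 100 μM compound with 150 μM AcCoA and 2 mM DTNB in 100 mM buffer, 25 °C. Thiol release followed at 412 nm (ε = 14,150 M⁻¹cm⁻¹). Rates normalized to neomycin B, triplicate.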

The results in this text go back to ChEMBL document CHEMBL3785055, “Arginine-linked neomycin B dimers: synthesis, rRNA binding, and resistance enzyme activity” (Medchemcomm, 2016).

Converted amounts (≈) assume the structure as drawn. The source made the active and inactive calls.

On to `NCC1O[C@H](O[C@H]2[C@@H](O)[C@H](O[C@H]3[C@H](O)[C@@H](N)C[C@@H](N)[C@@H]3O[C@H]3O[C@H](CN)[C@@H](O)[C@H](O)[C@H]3N)O[C@@H]2CO)[C@H](N)[C@@H](O)[C@@H]1O` (some centres undefined), for which the Ratio IC50 in experiment [1] is 5. Besides, the results for the MIC in experiment [2], in experiment [3] and in experiment [4] were 0.2 µM (≈ 0.123 µg/mL), at most 0.1 µM and 0.2 µM (≈ 0.123 µg/mL), respectively. The IC50 was found to be 76 µM in experiment [5] and 87 µM in experiment [6].

With `N=C(N)NCCC[C@H](NC(=O)CCCCCCCNC(=O)c1cc(-c2cn(C[C@@H]3O[C@H](O[C@H]4[C@H](O)[C@@H](N)C[C@@H](N)[C@@H]4O[C@H]4O[C@H](CN)[C@@H](O)[C@H](O)[C@H]4N)[C@@H](O)[C@H]3O[C@H]3O[C@@H](CN)[C@@H](O)[C@H](O)[C@H]3N)nn2)cc(-c2cn(C[C@H]3O[C@@H](O[C@@H]4[C@@H](O)[C@H](N)C[C@H](N)[C@H]4O[C@@H]4O[C@@H](CN)[C@H](O)[C@@H](O)[C@@H]4N)[C@H](O)[C@@H]3O[C@@H]3O[C@H](CN)[C@H](O)[C@@H](O)[C@@H]3N)nn2)c1)C(N)=O` (stereo in doubt), the Ratio IC50 in experiment [1] came to 5.2. Moreover, the values for the MIC in experiment [2], in experiment [3] and in [4] were 25 µM (≈ 43.6 µg/mL), 3 µM (≈ 5.24 µg/mL) and above 50 µM, respectively. Further, the outcome in experiment [7], in [8], in experiment [9], in experiment [10] and in experiment [11] was inactive. Further, the IC50 in experiment [5] is 43 µM; in experiment [6], 48 µM.

Consider `N=C(N)NCCC[C@H](NC(=O)CCCCCCCCNC(=O)c1cc(-c2cn(C[C@@H]3O[C@H](O[C@H]4[C@H](O)[C@@H](N)C[C@@H](N)[C@@H]4O[C@H]4O[C@H](CN)[C@@H](O)[C@H](O)[C@H]4N)[C@@H](O)[C@H]3O[C@H]3O[C@@H](CN)[C@@H](O)[C@H](O)[C@H]3N)nn2)cc(-c2cn(C[C@H]3O[C@@H](O[C@@H]4[C@@H](O)[C@H](N)C[C@H](N)[C@H]4O[C@@H]4O[C@@H](CN)[C@H](O)[C@@H](O)[C@@H]4N)[C@H](O)[C@@H]3O[C@@H]3O[C@H](CN)[C@H](O)[C@@H](O)[C@@H]3N)nn2)c1)C(N)=O` (stereo in doubt), for which the Ratio IC50 in experiment [1] is 5.9. For the same compound, the MIC in experiment [2] is 50 µM (≈ 88 µg/mL); in experiment [3], 3 µM (≈ 5.28 µg/mL); in experiment [4], above 50 µM. The outcome in experiment [7], in [8], in experiment [9], in experiment [10] and in experiment [11] was inactive. The half-inhibitory concentration (IC50) in [5] came out at 62 µM; in experiment [6], 60 µM.

Consider `N=C(N)NCCC[C@H](NC(=O)CCCCCCNC(=O)c1cc(-c2cn(C[C@@H]3O[C@H](O[C@H]4[C@H](O)[C@@H](N)C[C@@H](N)[C@@H]4O[C@H]4O[C@H](CN)[C@@H](O)[C@H](O)[C@H]4N)[C@@H](O)[C@H]3O[C@H]3O[C@@H](CN)[C@@H](O)[C@H](O)[C@H]3N)nn2)cc(-c2cn(C[C@H]3O[C@@H](O[C@@H]4[C@@H](O)[C@H](N)C[C@H](N)[C@H]4O[C@@H]4O[C@@H](CN)[C@H](O)[C@@H](O)[C@@H]4N)[C@H](O)[C@@H]3O[C@@H]3O[C@H](CN)[C@H](O)[C@@H](O)[C@@H]3N)nn2)c1)C(N)=O` (stereo in doubt), for which the Ratio IC50 in experiment [1] worked out at 7.3. The MIC in experiment [2] is above 50 µM; in experiment [3], 3 µM (≈ 5.2 µg/mL); in experiment [4] it was above 50 µM. Also, the outcome in [7], in experiment [8], in [9], in [10] and in experiment [11] was inactive. For the same compound, the IC50 came to 56 µM in [5] and 44 µM in experiment [6].

As usually defined, the MIC is the smallest concentration in the dilution series that meets the test's criterion for growth inhibition. Read a low MIC as greater potency. Broadly, the IC50 is the midpoint of a concentration-inhibition curve.
